Compound activity (PubChem)
NR1D1 modulator: modulates human Rev-erb alpha binding to DNA | P20393 | Rev-erbα–FITC-DNA binding, fluorescence polarization, 90 min | activity, % at 10 µM | 0.79% of 370,000 active | AID 1259318;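 active = activity above about 14%, limit read from the data; passing the limit was not always enough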
NR2E3 ag-1: human photoreceptor-specific nuclear receptor agonism; CHO-S Gal4-NCOR/VP16-NR2E3 two-hybrid, luciferase; inhibition of corepressor binding, % at 3.98 µM; 0.35% of 360,000 active; AID 602229;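 active = inhibition above the mean of all tested compounds plus 3 SD, cut at about 70% in these data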;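 note: higher means lower luciferase signal from less NR2E3 corepressor binding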
Target sequence (Q9Y5X4 whole entry, looked up, the tested form may be a part): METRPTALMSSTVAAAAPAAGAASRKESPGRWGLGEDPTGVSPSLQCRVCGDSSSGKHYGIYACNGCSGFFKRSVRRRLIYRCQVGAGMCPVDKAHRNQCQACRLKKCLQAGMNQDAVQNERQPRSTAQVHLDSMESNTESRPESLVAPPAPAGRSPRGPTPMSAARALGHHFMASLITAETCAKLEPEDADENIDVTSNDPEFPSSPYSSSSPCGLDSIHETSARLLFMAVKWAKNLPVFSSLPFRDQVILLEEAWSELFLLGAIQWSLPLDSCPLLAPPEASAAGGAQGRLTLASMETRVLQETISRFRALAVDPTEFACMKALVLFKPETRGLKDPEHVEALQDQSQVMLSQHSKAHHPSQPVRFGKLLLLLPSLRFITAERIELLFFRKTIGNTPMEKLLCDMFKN
PG9 binder: binds the HIV-1 gp120 antibody PG9. TR-FRET gp120-PG9 antibody binding. inhibition, % at 6.7 µM. 0.43% of 360,000 active; in the data active = inhibition above about 8.5%
SKN-1 inh: inhibitors of C. elegans SKN-1. C. elegans VP596 Pgst-4::GFP/RFP ratio, acrylamide-induced, 24 h. inhibition, % at 21.8 µM. 0.49% of 360,000 active;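 active = interference check ratio from 0.5 to 1.5 plus GFP to RFP signal ratio inhibition reaching or exceeding a fixed threshold, cut at about 30% in these data, passing the limit was not always enough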
MT1-MMP act inh: MT1-MMP (human) activation inhibition; P50281; HT1080 RFP-PRO-GFP cells, GFP/RFP ratio fluorescence, overnight; percent of plate control window, DMSO zero; GFP/RFP ratio change, % at 20 µM; 0.061% of 360,000 active;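 active = GFP/RFP ratio change of at least 30% with cell ATP level not reduced by more than half and red fluorescence within 50% of control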
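Assay system: HT1080 cells carrying an RFP-PRO-GFP reporter | Dosing: Single dose of 20 µM compound, 1% DMSO final | Incubation: Cells overnight before dosing, compound overnight, 37 °C, 5% CO2 | Evaluation: GFP/RFP fluorescence ratio | Control set: DMSO and RFP-L50D-GFP cell wells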
NR2E3 ag-2: agonists of human nuclear receptor NR2E3. Q9Y5X4. inhibition of corepressor binding, % at 4.78 µM. GST-NR2E3/biotin-RetCOR TR-FRET, 1536-well. 0.12% of 320,000 active;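 active = percent inhibition above the cutoff of mean plus 3 SD of all tested compounds, set per screening campaign, cut at about 20% in these data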
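System: GST-tagged NR2E3 plus biotinylated RetCOR corepressor; Buffer or medium: pH 7.5 Tris-based buffer; Probe or stimulus: RetCOR corepressor, biotinylated, 7 nM; Doses: compound at 4.8 µM, single dose; Schedule: 5 h incubation at 4 °C; Technique: time-resolved FRET; Evaluation: percent inhibition of TR-FRET ratio; Replication: one well per compound, singlicate testing.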
PG9 binder conf: PG9 antibody binding, confirmed | shares compounds with PG9 binder | TR-FRET PG9 antibody binding, biochemical | inhibition, % at 6.7 µM | 90% of 1,500 active | AID 651571; in the data active = inhibition above about 9%
PGV04 counter: PGV04 control antibody binding, counter-screen; shares compounds with PG9 binder; TR-FRET PGV04 antibody-gp120 binding, biochemical; inhibition, % at 6.7 µM; 95% of 1,500 active; AID 651604; in the data active = inhibition above about 9.5%
PG9 bind DR: PG9 antibody binding, dose response; shares compounds with PG9 binder; TR-FRET PG9 antibody-gp120 binding inhibition; IC50, µM; 95 tested, under 10 active; AID 651848; in the data active = IC50 below about 10 µM
PGV04 DR counter: counter-screen for PG9 binders: binding to control antibody PGV04 | shares compounds with PG9 binder | TR-FRET binding to control antibody PGV04 | IC50, µM | 20% of 95 active | AID 651937
PG126 binding DR: counter-screen for PG9 binders: binding to control antibody PG126; shares compounds with PG9 binder; TR-FRET binding to antibody PG126, counterscreen; IC50, µM; 20% of 95 active; AID 651939
Rev-erbA confirm: confirmation of modulators of human Rev-erb alpha DNA binding; activation, % at 25 µM; shares compounds with NR1D1 modulator; Rev-erb alpha FITC-DNA binding, fluorescence polarization, 90 min; 61% of 3,000 active;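 active = activation at or above a set limit, or at least 3 SD above the negative control mean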
RORg counter: counter-screen for Rev-erb alpha modulators: RORgamma DNA binding. shares compounds with NR1D1 modulator. AID 1259320. IC50, µM. 8% of 910 active. purified RORgamma protein-FITC-DNA binding, fluorescence polarization;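 active = Compounds whose fitted half-maximal concentration for disrupting protein-DNA binding is below 10 micromolar; the record names Rev-erb in its text, so the target is in doubt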
Numbers stand for hits; n = inactive; x = no result given. This is a sample that favours compounds with a hit; in the whole collection about 1.9% have one here. Cut-off read from the data, not from the text of the source, unless noted: active = IC50 below about 9 µM; inactive = the rest.

SMILES	NR1D1 modulator	NR2E3 ag-1	PG9 binder	SKN-1 inh	MT1-MMP act inh	NR2E3 ag-2	PG9 binder conf	PGV04 counter	Rev-erbA confirm	others
CC1(C(=O)O)CCCN1C(=O)c1cccc2ccccc12 (stereo unspecified)	n	n	n	n	n	x	x	x	x
Cc1ccc(-n2nnnc2SCC(=O)c2ccc3c(c2)NC(=O)CO3)c(C)c1	25.3	n	13.3	n	n	n	10.8	30.5	23.5
Cc1ccc(NC(=O)CN(C)C(=O)COc2ncnc3ccc(Br)cc23)cc1	21.2	n	21.5	n	n	n	9.1	n	16.7	PG9 bind DR=n;PGV04 DR counter=n;PG126 binding DR=n
CCCc1nc(SCC(=O)Nc2nnc(CC)s2)c2c(C)c(C)sc2n1	26	n	12	n	n	n	18	16	n	PG9 bind DR=n;PGV04 DR counter=n;PG126 binding DR=n
Fc1ccc(Cn2cnc3ccccc32)cc1	n	n	n	n	n	n	x	x	x
Brc1cc(Br)c2nc3c(cc2c1)CCC3	33.4	n	51.7	n	n	n	57.6	66.5	22.8
COc1ccc(C(=O)Cn2cnc3ccc(Cl)cc3c2=O)cc1F	33	n	21	n	n	n	36	48	32	RORg counter=n
C=CCn1c(C(C)n2c(-c3cnccn3)nc3ccccc32)nc2ccccc21 (stereo unspecified)	n	x	n	n	n	x	x	x	x
Cc1cccc(C)c1NC(=O)CSc1nc(C)c(CC(=O)c2ccc(Br)cc2)c(C)c1C#N	140.7	n	26.4	n	n	n	52.6	69.7	77.8
CCOC(=O)c1c(NC(=O)COC(=O)CCOc2ccccc2C)sc(C(=O)NC)c1C	71.8	n	30.5	n	n	n	48.4	56.6	45.9	RORg counter=n
CC1(C(=O)NCc2ccccc2)CSCC(=O)N1Cc1cccc(F)c1 (stereo unspecified)	n	x	n	n	n	x	x	x	x
O=c1[nH]c(-c2ccccc2)cn1C1CCN(Cc2ccc(-c3nc4ccccc4nc3-c3ccccc3)cc2)CC1	n	x	n	x	x	x	x	x	x
COCCN1C(=O)C2=C(C1=O)C1N(C)c3ccccc3[C@@]13C[C@@H](CO)N(C(=O)CCC(=O)OC)C3=N2 (stereo partly specified)	n	x	x	x	x	x	x	x	x
O=C(C1CC1)n1ccc2ccc(-c3ccc4ccn(Cc5ccccc5)c4c3)cc21	n	x	x	x	x	x	x	x	x
CCC(C)NC(=O)c1cccc(OCc2c(C)noc2C)c1 (stereo unspecified)	n	n	n	n	n	n	x	x	x
COc1cc(C(=O)Nc2cc(Cl)ccc2-n2cncn2)ccc1OC(F)F	31.3	n	10.2	n	n	n	22.7	38.2	n
COc1cc(OC)cc(-c2oc(=O)c3cc(OC)c(OC)cc3c2C#CCCO)c1	20.8	n	24.7	n	n	x	36.2	42.0	n
NS(=O)(=O)c1ccc(CCNC(=O)CCCCCn2c(=S)[nH]c3ccc(Br)cc3c2=O)cc1	41	n	30	n	n	n	28	26	n	PG9 bind DR=n;PGV04 DR counter=n;PG126 binding DR=n
COC(=O)c1c(NC(=O)CN2C(=O)NC3(CCc4ccccc4C3)C2=O)sc2c1CCCCC2 (stereo unspecified)	30	n	15	n	n	n	22	34	26
COCc1cc(N2CCN(C(=O)OC(C)(C)C)C[C@H]2C)ccc1N1CCS(=O)(=O)CC1	n	x	n	x	x	x	x	x	x
COc1ccc2cc(OCC(=O)NNC(=O)Nc3ccc(OC)c(OC)c3)ccc2c1	n	n	n	n	n	n	x	x	x
COc1ccc(C)c2sc(=NC(=O)c3ccccc3)n(C)c12	58	n	12	n	n	n	n	10	n
Cc1cccc(CCNC(=O)CSc2nc3c([nH]2)c(=O)n(C)c(=O)n3C)c1	n	x	x	x	x	x	x	x	x
CN(C)c1ccc(C(=O)NCC2CCN(C(=O)C(=O)c3cccs3)CC2)cc1	n	x	n	x	x	x	x	x	x
COc1ccc(NC(=O)N(C)C[C@@H]2OCc3cnnn3CCCC(=O)N([C@H](C)CO)C[C@H]2C)c(OC)c1	n	x	n	x	x	x	x	x	x
SMILES	NR1D1 modulator	NR2E3 ag-1	PG9 binder	SKN-1 inh	MT1-MMP act inh	NR2E3 ag-2	PG9 binder conf	PGV04 counter	Rev-erbA confirm	others
N#Cc1c(N)nc(SCC(=O)NCc2ccc3c(c2)OCO3)c(C#N)c1-c1cccs1	85.3	n	49.7	n	n	n	23.4	40.4	53.7	RORg counter=n
O=C(NCc1ccccc1)[C@H]1CCCN1C(=O)[C@H]1CCCN1C(=O)N1CCCCC1	n	x	n	x	x	x	x	x	x
C=CCn1cnc2sc(C(=O)Nc3ccccc3OC)c(C)c2c1=O	n	n	n	n	n	n	x	x	x
O=C(Cn1c(=O)c2cccn2c2ccccc21)NCCc1ccc(Cl)cc1	65.7	n	35.5	n	n	n	39.7	42.7	27.5
N#C/C(=C\c1ccc(-c2ccccc2C(=O)O)o1)c1nc2ccccc2[nH]1	n	n	n	n	n	n	x	x	x
NC(=O)c1ccc(-c2noc(-c3ccccc3F)n2)cc1	n	n	n	n	n	n	x	x	x
COc1ccc(Cn2c(-c3ccco3)nc3c(c(=O)c4ccccc4n3C)c2=O)cc1	n	n	n	n	n	n	x	x	x
COc1ccccc1C(=O)N1CCN(C(=O)[C@H]2O[C@@H](n3cnc(C(N)=O)n3)[C@H](O)[C@@H]2O)CC1	n	x	n	x	x	x	x	x	x
CCc1nc(Nc2cc(OC)ccc2OC)c2oc3ccccc3c2n1	22	n	13	n	n	n	20	25	n
CCCN1C=CC(=C/C=C(\C#N)C(=O)OCC)C=C1	x	x	x	x	x	n	x	x	x
COc1ccc(-c2nc(NC(=O)c3ccc(OCC(=O)Nc4ccc(F)cc4)c(OC)c3)sc2C)cc1	180	n	81	n	n	n	69	82	154	RORg counter=n
COC(=O)[C@]12C[C@H](CC(=O)NCCCN3CCCC3=O)C(=O)N(Cc3ccc4c(c3)OCO4)C1=C[C@H](C(C)C)O[C@@H]2C1CC1	n	x	x	x	x	x	x	x	x
Cc1cc(C)cc(OCc2nc3ncc(Br)cc3[nH]2)c1	61.9	n	34.4	n	n	n	47.4	62.6	38.5	RORg counter=n
